Compounds with a hit are over-represented: about 5.5% of the library has one in this group of screens.
KCC2 mod: KCC2 (human) Cl- transport modulation | Q9H2X9 | KCC2 cells, thallium flux FluoZin-2 fluorescence | B-score of Tl+ flux slope (higher = more flux/activation; lower = inhibition) at 10 µM | 190,000 compounds, 2.2% hits | AID 1456;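 active = thallium flux slope and its plate-corrected score both differing from the plate sample mean at a set confidence after two filtering rounds, in either direction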;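 also: slope of fluorescence scaled to starting intensity during 10 to 20 s after thallium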
Target sequence (Q9H2X9 whole entry, looked up): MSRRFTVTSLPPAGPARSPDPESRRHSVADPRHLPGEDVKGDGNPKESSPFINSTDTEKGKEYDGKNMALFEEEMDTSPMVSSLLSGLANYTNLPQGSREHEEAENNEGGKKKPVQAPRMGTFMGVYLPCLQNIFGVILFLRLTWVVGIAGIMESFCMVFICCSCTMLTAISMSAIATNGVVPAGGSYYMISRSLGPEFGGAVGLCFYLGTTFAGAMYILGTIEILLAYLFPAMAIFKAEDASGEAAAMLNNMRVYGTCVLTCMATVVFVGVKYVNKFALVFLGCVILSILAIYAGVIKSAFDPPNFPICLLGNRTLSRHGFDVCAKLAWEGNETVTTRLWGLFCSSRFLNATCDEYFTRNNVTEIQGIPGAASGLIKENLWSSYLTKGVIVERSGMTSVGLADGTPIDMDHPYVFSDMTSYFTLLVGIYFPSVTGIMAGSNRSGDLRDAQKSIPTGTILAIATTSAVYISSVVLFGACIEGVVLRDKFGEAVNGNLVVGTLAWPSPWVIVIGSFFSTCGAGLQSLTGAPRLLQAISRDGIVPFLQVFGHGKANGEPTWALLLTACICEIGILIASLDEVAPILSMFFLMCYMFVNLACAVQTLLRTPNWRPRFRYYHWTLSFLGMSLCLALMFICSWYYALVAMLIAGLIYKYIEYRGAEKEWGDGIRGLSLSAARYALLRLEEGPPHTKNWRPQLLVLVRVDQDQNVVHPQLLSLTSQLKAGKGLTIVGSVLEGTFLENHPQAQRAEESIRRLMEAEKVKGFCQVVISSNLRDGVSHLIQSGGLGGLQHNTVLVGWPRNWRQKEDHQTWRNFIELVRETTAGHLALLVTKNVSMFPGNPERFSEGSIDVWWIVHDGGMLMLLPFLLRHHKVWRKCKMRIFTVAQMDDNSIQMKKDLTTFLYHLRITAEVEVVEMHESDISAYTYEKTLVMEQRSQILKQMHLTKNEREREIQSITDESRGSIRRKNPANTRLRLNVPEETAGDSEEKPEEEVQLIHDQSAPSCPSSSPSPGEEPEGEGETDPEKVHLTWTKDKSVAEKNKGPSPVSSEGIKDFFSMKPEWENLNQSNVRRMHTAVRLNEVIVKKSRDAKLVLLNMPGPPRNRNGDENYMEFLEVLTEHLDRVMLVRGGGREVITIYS
RAM inhibit: yeast RAM network inhibition; S. cerevisiae dse1pr::URA3 reporter, 5-FOA growth OD615, 2 d; analog-sensitive cbk1-as2 kinase mutant strain; inhibition, % at 50 µM; 190,000 compounds, 1.8% hits;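 active = inhibition above a set limit, 3 SD over mean compound inhibition, cut at about 8.4% in these data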;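 also: 0% = DMSO-only wells with no growth and 100% = 10 µM 1-NA-PP1 full growth; inhibition rescues growth on 5-FOA so higher OD means more RAM inhibition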
Yeast growth inh: reduces growth of yeast BB579 in restrictive medium; S. cerevisiae BB579 growth, OD615, 48 h; inhibition, % at 10 µM; 140,000 compounds, 0.51% hits; AID 804;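 active = inhibition above a set limit, 3 SD over the mean compound inhibition, cut at about 44% in these data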
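test system = yeast BB579 (DeaD) | buffer or medium = restrictive CSMM-D medium | doses = single compound dose of 10 µM, 0.25% DMSO final | times = 4 h preincubation and 48 h exposure at 30 °C | technique = culture absorbance at 615 nm | benchmarks = amphotericin B 10 µg/mL, positive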
WT yeast gro inh: growth inhibition of WT yeast, mitochondrial fusion screen; mitochondrial fusion phenotypic screen, WT strain; inhibition, % at 10 µM; 190,000 compounds, 2.1% hits; in the data active = inhibition above about 58%; tested in S. cerevisiae
Yeast lifespan up: extends the lifespan of yeast. S. cerevisiae growth with nicotinamide, OD615; deaD strain in restrictive glucose medium. inhibition of the nicotinamide effect, % at 10 µM. 130,000 compounds, 0.68% hits. AID 775;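 active = inhibition above a set limit, placed 3 SD over the median of all compounds, cut at about 26% in these data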;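 also: 0% = nicotinamide-treated wells and 100% = cells grown without nicotinamide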
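Assay system: engineered S. cerevisiae DeaD replicative-lifespan strain, galactose-grown log-phase cells; medium: restrictive CSMM-D dextrose medium; also added: nicotinamide, 1.5 mM, co-present with compound; schedule: 48 h compound exposure at 30 °C, humidified; detection: absorbance at 615 nm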
KCC2 sec1: KCC2 (human) modulation, secondary assay; normalised thallium flux (F/F0 slope) at 10 µM; 3,700 compounds, 15% hits; AID 1713; shares compounds with KCC2 mod; HEK293-KCC2, thallium flux, FluoZin2 fluorescence; hits give high values;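 active = thallium flux slope above the same plate's solvent-only control mean plus 3 SD; inconclusive = the two replicate wells disagree; inactive = no significant difference from solvent-only control wells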
KCC2 bumet counter: bumetanide-insensitive thallium flux in KCC2 cells with ouabain, counter-screen; shares compounds with KCC2 mod; HEK293-KCC2 + bumetanide/ouabain, thallium flux FluoZin2; hits give high values; normalized thallium flux at 10 µM; 3,700 compounds, 49% hits;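 active = thallium entry rate above the same plate's blocked-transporter control wells by more than 3 SD; inconclusive = the two repeat wells disagree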;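 also: raw slope of fluorescence over initial fluorescence between 10 and 20 s after thallium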
KCC2 secondary2: KCC2 (human) modulation, second secondary assay | shares compounds with KCC2 mod | HEK293-KCC2, thallium flux FluoZin2 fluorescence; actives lie on both sides; F/F0 rise rate, 10–20 s post-thallium | normalized thallium flux at 10 µM | 3,700 compounds, 23% hits;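 active = thallium flux slope more than 3 SD above or below the plate's solvent-only control mean, mostly below; inconclusive = the two repeat wells disagreed; inactive = no significant shift from solvent-only controls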;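 also: raw slope with 0.1% DMSO as baseline and bumetanide as block control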
HEK293 Tl flux: parental HEK flux effect, counter-screen; shares compounds with KCC2 mod; HEK293 parental cells, thallium flux FluoZin2, ouabain; baseline-ratio fluorescence slope, 10–20 s after thallium; thallium flux rate (normalised fluorescence) at 10 µM; 3,700 compounds, 46% hits; AID 1716;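 active = thallium flux rate significantly above the same plate's solvent-only control wells, beyond their mean plus 3 SD; inconclusive = the two replicate wells gave conflicting results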
KCC2 ouabain: modulates human KCC2 on retest with ouabain; shares compounds with KCC2 mod; HEK293-KCC2, thallium flux FluoZin2 fluorescence; bidirectional: low = inhibitor, high = activator; raw Tl+ flux slope (below DMSO = inhibition, above = activation) at 10 µM; 3,700 compounds, 48% hits; AID 1717;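 active = thallium flux slope beyond 3 SD from same-plate DMSO control mean in most replicates, usually higher, sometimes lower; inconclusive = repeat tests gave conflicting results; inactive = no significant difference from controls in most replicates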;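 also: slope of initial-normalized fluorescence between seconds 10 and 20 after thallium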
HEK293 Tl flux2: parental HEK flux effect, counter-screen 2 | shares compounds with KCC2 mod | HEK293 parental, thallium flux FluoZin-2 fluorescence slope | thallium flux slope at 10 µM | 3,700 compounds, 33% hits | AID 1718;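 active = thallium flux slope above the same plate's solvent-control mean plus 3 SD in both duplicate wells; inconclusive = duplicate wells that disagreed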;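 also: run without ouabain in cells lacking the KCC2 cotransporter; slope of fluorescence scaled to its starting value between 10 and 20 s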
An asterisk follows results filed as active; ? = inconclusive; / = not tested or not shown.

SMILES	KCC2 mod	RAM inhibit	Yeast growth inh	WT yeast gro inh	Yeast lifespan up	KCC2 sec1	KCC2 bumet counter	KCC2 secondary2	HEK293 Tl flux	KCC2 ouabain	HEK293 Tl flux2
C=CCn1c(SCC(=O)Nc2ccc(NC(=O)c3ccco3)c(OC)c2)nnc1-c1ccncc1	/	3.1	-5.0	0.8	-11.0	/	/	/	/	/	/
O=C(Nc1ccccc1)c1cc2ccc3ccccc3c2s1	-0.658	/	/	/	/	/	/	/	/	/	/
O=C(NNC1=NCCC1)c1cccc(Br)c1	0.667	0.4	-20.8	/	-3.3	/	/	/	/	/	/
O=C(Cc1cccs1)N1CCCC(c2nc3c(nnn3Cc3ccccc3Cl)c(=O)[nH]2)C1 (stereo not drawn)	-3.67*	2.8	-22.3	-3.0	-5.8	0.00672	0.00554	0.031	0.00638	0.0165*	0.0106
O=C(NC(=S)N1CCCc2ccccc21)c1ccco1	3.32	-0.4	/	14.0	/	/	/	/	/	/	/
O=C(c1cccc(C(F)(F)F)c1)c1c[nH]c(C(=O)NCCCN2CCOCC2)c1	0.14	2.3	/	-8.0	/	/	/	/	/	/	/
O=C(NC(=S)Nc1ccccc1N1CCCC1)c1ccco1	134*	/	/	/	/	0.042*	0.115*	0.0558*	0.0715*	0.0679*	0.0623*
Cc1ccc(C)c(/C=C/C(=O)c2ccccc(=O)c2O)c1	40.4*	1.3	99.2*	8.7	-14.8	0.00614	0.067*	0.0607*	0.0623*	0.0618*	0.0513*
O=C(NCc1cccnc1)c1ccc(NC(=O)c2cccc([N+](=O)[O-])c2)cc1	/	0.2	/	-9.3	/	/	/	/	/	/	/
CCOC(=O)c1c(-c2ccccc2)csc1NC(=O)/C(C#N)=C/c1ccc(O)c(OC)c1	5.25*	4.9	7.1	12.6	-6.4	0.00681	0.0113*	0.0278	0.00948*	0.0198	0.0104
CCOc1ccccc1NC(=S)N(CCCN1CCOCC1)Cc1cn(C)c2ccccc12	-4.67*	2.1	7.4	8.2	2.5	0.00733	0.00474	0.0294	?	0.0186	0.0107
Cc1nn(-c2ccc(F)cc2)c(Cl)c1/C=C(\CC(=O)O)c1nc2ccccc2s1	-6.83*	4.5	-46.1	40.4	-18.0	0.00881	0.00673	?	0.00661	0.0133*	0.00983
COc1cccc(-c2nnc(NC(=O)c3cccc(F)c3)o2)c1	33.1*	/	/	61.7	/	?	0.103*	0.0883*	0.0854*	0.0921*	0.0834*
CC1CCN(c2nc3ccccc3nc2C(C#N)C(=O)OC2CCCCC2)CC1 (stereo not drawn)	0.776	4.1	-45.8	/	-8.4	/	/	/	/	/	/
O=C1Nc2cc(Cl)ccc2C1(N1CCNCC1)C(F)(F)F (stereo not drawn)	0.0082	0.8	-2.8	9.1	-6.1	/	/	/	/	/	/
Cc1ccn2c(NC3CCCC3)c(-c3ccncc3)nc2c1	-0.817	2.0	/	17.9	/	/	/	/	/	/	/
CCOC(=O)N1CCN(C(=O)Cn2ncn3nc(-c4cccs4)cc3c2=O)CC1	-0.21	4.9	-25.5	19.3	-21.1	/	/	/	/	/	/
S=C1NC2(CCCCC2)N=C1c1ccccc1	4.72*	3.5	-55.1	-7.8	1.2	0.00954	0.03*	0.0336	0.0118*	?	0.012*
O=C(Nc1nnc(-c2ccc(Cl)cc2)o1)C1CCCCC1	5.26*	/	/	15.8	/	0.00545	0.0217*	0.035	0.0151*	0.0285*	0.018*
O=c1c2ccc(Cl)cc2nc(-c2ccc([N+](=O)[O-])cc2)n1O	56.8*	-1.5	/	34.6	/	0.0118*	0.092*	0.0594*	0.065*	0.0788*	0.0423*
CC(=O)c1ccc(NC(=S)NNC(=O)c2ccncc2)cc1	1.73	0.1	-20.5	-0.6	-4.1	/	/	/	/	/	/
O=C(Nc1nnc(-c2ccc(Cl)cc2)o1)Nc1ccccc1Cl	3.49*	1.9	-13.4	-5.3	-13.6	0.00917	0.0263*	0.0345	?	0.0263	?
COc1ccccc1C(=O)Oc1ccc(C(C)(C)C)cc1	0.547	2.5	-39.5	/	-11.3	/	/	/	/	/	/
Cn1c(-c2sccc2OCc2ccc(Cl)cc2Cl)n[nH]c1=S	5.24*	6.4	/	64.0*	/	0.00645	0.0134*	0.0261	0.0118*	0.0168	0.012*
CCN(CC)c1ccc2c(C)c(-c3ccc(N)cc3)c(=O)oc2c1	-5.05*	2.6	-5.6	6.6	-24.7	0.0097	0.0105*	?	0.00647	0.0158*	0.0103
SMILES	KCC2 mod	RAM inhibit	Yeast growth inh	WT yeast gro inh	Yeast lifespan up	KCC2 sec1	KCC2 bumet counter	KCC2 secondary2	HEK293 Tl flux	KCC2 ouabain	HEK293 Tl flux2
CCNC(=S)N=Nc1c(O)[nH]c2ccc([N+](=O)[O-])cc12	5.05*	1.5	/	-8.2	/	0.00969	0.0222*	0.0313	0.013*	0.0258	?
CCOC(=O)c1c(-c2ccccc2)csc1NC(=O)CSc1nnnn1C	-4.71*	7.6	-37.7	16.1	-16.4	0.00542	0.00429	0.0284	0.00756	?	?
S=c1[nH]c(-c2ccccc2)cn1/N=C/c1cccc2ccccc12	57.8*	1.7	/	74.8*	/	0.00792	0.0792*	0.0774*	0.0778*	0.0863*	0.0698*
CS(=O)(=O)C1=NSC2=NC(=O)/C(=C\c3ccc(-c4ccccc4)o3)C(=N)N21	-1.99	3.0	-2.4	-1.0	1.6	/	/	/	/	/	/
C=CCNc1oc(COc2ccc(C)cc2)nc1C#N	/	1.2	-1.0	9.0	-10.3	0.008	0.00531	0.0321	0.00744	?	0.0107
O=C(C1=C[C@@H](C2CC2)C[C@@H](OCCCCO)O1)N1CCN(Cc2ccccc2)CC1	-0.0275	1.1	/	-22.1	/	/	/	/	/	/	/
Clc1ccccc1CSC1=NCCCN1	/	1.1	-4.9	-10.9	-6.0	0.0075	0.00472	0.0311	0.00796	0.0195	0.0108
Cc1nc2sccc2c(=O)n1-c1cccc(Cl)c1	/	2.9	-19.1	-19.5	2.8	/	/	/	/	/	/
Cc1ccc(C)c(NC(=S)NNC(=O)c2csc(C)c2C)c1	11.4*	2.1	-25.2	-3.2	1.7	0.0161*	0.0406*	0.0382	0.0398*	0.0421*	0.015*
Cc1ccccc1CNC(=O)c1ccc(Cl)c([N+](=O)[O-])c1	-0.621	-0.9	12.6	46.2	-2.5	/	/	/	/	/	/
COc1cccc(/C=N/NC(=O)c2c(C)nc3ccc(Br)cn23)c1O	-3.37*	0.1	/	-3.1	/	0.00692	0.0043	0.0275	0.00563	0.0158*	0.0088
Cc1cccc(C)c1OCC(=O)N/N=C/c1ccc2c(c1)OCO2	0.23	2.0	-23.0	17.8	-23.1	/	/	/	/	/	/
COc1ccc(C2=NCCn3cccc32)c(OC)c1	2.35	4.0	-35.9	20.1	4.0	/	/	/	/	/	/
O=C1NCCCC1C(=O)N/N=C/c1ccccc1 (stereo not drawn)	0.984	0.9	-0.9	1.6	1.4	/	/	/	/	/	/
COc1cc(-n2c(=O)c3ccccc3n(CC(=O)c3ccccc3)c2=O)cc(OC)c1OC	0.74	4.7	/	-1.3	/	/	/	/	/	/	/

Screening results (PubChem)
